Laboratory results: ChEMBL document CHEMBL6177922, “Antibacterial activity of the structurally novel C-2 amine-substituted analogues based on quinoxaline” (RSC Med Chem, 2025)
In brackets after ≈: the same amount, converted by molar mass. Activity calls are given as the source filed them. No cut-off for these calls is given here.

Experiments:
[1] = system: MCF7; test: Cytotoxicity against human MCF7 cells assessed as inhibition of cell growth incubated for 24 hrs by MTT assay; type: functional, cell-based; conditions: MCF7, 24 h
Summary of the method: (§1)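 MTT assay with 24 h exposure of cells to the samples. IC50 is the concentration giving 50% growth inhibition, reported as mean ± S.D. of three independent experiments.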

[2] = system: Escherichia coli; test: Antibacterial activity against drug sensitive Escherichia coli DH5alpha assessed as reduction in bacterial growth by broth microdilution method; type: functional
Summary of the method: (§2)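 MICs were determined by standard twofold serial broth microdilution in lysogeny broth (LB) medium.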

[3] = system: Staphylococcus aureus; test: Antibacterial activity against methicillin-resistant Staphylococcus aureus USA300 assessed as reduction in bacterial growth by broth microdilution method; type: functional
Summary of the method: (§3)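 Twofold serial dilution (microdilution) MIC in lysogeny broth (LB) medium against drug-resistant strains: MRSA USA300, vancomycin-resistant Enterococci, Klebsiella pneumoniae.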

[4] = system: Klebsiella pneumoniae; test: Antibacterial activity against drug-resistant Klebsiella pneumoniae assessed as reduction in bacterial growth by broth microdilution method; type: functional; summary of the method: as §3
[5] = system: Bacillus subtilis; test: Antibacterial activity against drug sensitive Bacillus subtilis 168 assessed as reduction in bacterial growth by broth microdilution method; type: functional; summary of the method: as §2
[6] = system: Enterococcus; test: Antibacterial activity against vancomycin-resistant Enterococcus assessed as reduction in bacterial growth by broth microdilution method; type: functional; summary of the method: as §3
[7] = system: Pseudomonas aeruginosa; test: Antibacterial activity against drug sensitive Pseudomonas aeruginosa PAO1 assessed as reduction in bacterial growth by broth microdilution method; type: functional; summary of the method: as §2
[8] = system: Staphylococcus aureus; test: Antibacterial activity against drug sensitive Staphylococcus aureus RN4220 assessed as reduction in bacterial growth by broth microdilution method; type: functional; summary of the method: as §2
[9] = system: Staphylococcus aureus; test: Antibacterial activity against methicillin-resistant Staphylococcus aureus infected in Kunming mouse corneal infection model assessed as reduction in viable bacterial count at 6 mg/ml, TOP administered 3 times daily for 1 week; type: functional, organism-based; conditions: time 1.0 weeks
Summary of the method: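 Corneal infection model: male and female Kunming mice (~20 g) immunosuppressed with daily i.p. cyclophosphamide for 3 days. Anesthetized with i.p. avertin (400 mg kg-1), corneas abraded and given 20 μL MRSA (6 × 10^7 CFU mL-1). From 24 h post-infection, treated by topical smear three times daily for one week. Controls: 5% glucose and 5% vancomycin. Six mice per group. Corneal viable counts measured.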

[10] = Cytotoxicity against human HK-2 cells assessed as inhibition of cell growth incubated for 24 hrs by MTT assay; type: toxicity, cell-based; summary of the method: as §1
[11] = Cytotoxicity against human HEK293 cells assessed as inhibition of cell growth incubated for 24 hrs by MTT assay; type: toxicity, cell-based; summary of the method: as §1
[12] = system: Staphylococcus aureus; test: Bactericidal activity against methicillin-resistant Staphylococcus aureus assessed as inhibition of bacterial growth at 2 times MIC incubated for 24 hrs by time kill assay; type: functional, organism-based
Summary of the method: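 Time-kill: MRSA grown 24 h at 37 °C, adjusted to ~2 × 10^6 CFU mL-1, exposed at 2× or 3× MIC with shaking at 37 °C. Aliquots taken at 0.5–13 h, serially diluted 10-fold in PBS, plated on Mueller–Hinton agar, counted after 24 h at 37 °C. Duplicate.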

O=c1[nH]cc(F)c(=O)[nH]1 [FLUOROURACIL]
IC50 [1]: 0.85 µg/mL (≈ 6.53 µM)

CCNc1nc2ccccc2nc1N
MIC [2]: > 128 µg/mL | MIC [3]: > 128 µg/mL | MIC [4]: > 128 µg/mL | MIC [5]: 128 µg/mL (≈ 680 µM) | MIC [6]: 128 µg/mL (≈ 680 µM) | MIC [7]: 128 µg/mL (≈ 680 µM) | MIC [8]: 128 µg/mL (≈ 680 µM)

Nc1nc2ccccc2nc1NCCC1=CCCCC1
MIC [2]: > 128 µg/mL | MIC [3]: > 128 µg/mL | MIC [4]: > 128 µg/mL | MIC [5]: 128 µg/mL (≈ 477 µM) | MIC [6]: > 128 µg/mL | MIC [7]: > 128 µg/mL | MIC [8]: 64 µg/mL (≈ 238 µM)

CN[C@H](CC(C)C)C(=O)N[C@H]1C(=O)N[C@@H](CC(N)=O)C(=O)N[C@H]2C(=O)N[C@H]3C(=O)N[C@H](C(=O)N[C@H](C(=O)O)c4cc(O)cc(O)c4-c4cc3ccc4O)[C@H](O)c3ccc(c(Cl)c3)Oc3cc2cc(c3O[C@@H]2O[C@H](CO)[C@@H](O)[C@H](O)[C@H]2O[C@H]2C[C@](C)(N)[C@H](O)[C@H](C)O2)Oc2ccc(cc2Cl)[C@H]1O
Activity [9]: Active

Nc1nc2ccccc2nc1NCCc1ccccc1F
MIC [2]: 128 µg/mL (≈ 453 µM) | MIC [3]: 128 µg/mL (≈ 453 µM) | MIC [4]: > 128 µg/mL | MIC [5]: 128 µg/mL (≈ 453 µM) | MIC [6]: 128 µg/mL (≈ 453 µM) | MIC [7]: 128 µg/mL (≈ 453 µM) | MIC [8]: 64 µg/mL (≈ 227 µM)

Nc1nc2ccccc2nc1NCCC1CCCCC1
MIC [2]: > 128 µg/mL | MIC [3]: 128 µg/mL (≈ 473 µM) | MIC [4]: > 128 µg/mL | MIC [5]: > 128 µg/mL | MIC [6]: > 128 µg/mL | MIC [7]: 128 µg/mL (≈ 473 µM) | MIC [8]: 128 µg/mL (≈ 473 µM)

NC[C@H]1O[C@H](O[C@H]2[C@H](O)[C@@H](O[C@H]3O[C@H](CO)[C@@H](O)[C@H](N)[C@H]3O)[C@H](N)C[C@@H]2N)[C@H](O)[C@@H](O)[C@@H]1O [KANAMYCIN]
MIC [2]: 1 µg/mL (≈ 2.06 µM) | MIC [3]: 1 µg/mL (≈ 2.06 µM) | MIC [4]: 4 µg/mL (≈ 8.26 µM) | MIC [5]: 0.5 µg/mL (≈ 1.03 µM) | MIC [6]: 8 µg/mL (≈ 16.5 µM) | MIC [7]: 4 µg/mL (≈ 8.26 µM) | MIC [8]: 1 µg/mL (≈ 2.06 µM)

Nc1nc2ccccc2nc1NCCCc1ccccc1
MIC [2]: 128 µg/mL (≈ 460 µM) | MIC [3]: 128 µg/mL (≈ 460 µM) | MIC [4]: 128 µg/mL (≈ 460 µM) | IC50 [1]: 68.7 µg/mL (≈ 247 µM) | MIC [5]: 64 µg/mL (≈ 230 µM) | MIC [6]: 128 µg/mL (≈ 460 µM) | IC50 at 24 h [10]: 141 µg/mL (≈ 506 µM) | IC50 at 24 h [11]: 126 µg/mL (≈ 451 µM) | MIC [7]: > 128 µg/mL | MIC [8]: 32 µg/mL (≈ 115 µM)

Nc1nc2ccccc2nc1NCCc1ccccc1Br
MIC [2]: > 128 µg/mL | MIC [3]: 128 µg/mL (≈ 373 µM) | MIC [4]: 64 µg/mL (≈ 186 µM) | MIC [5]: 64 µg/mL (≈ 186 µM) | MIC [6]: 128 µg/mL (≈ 373 µM) | MIC [7]: 128 µg/mL (≈ 373 µM) | MIC [8]: 128 µg/mL (≈ 373 µM)

CCn1cc(C(=O)O)c(=O)c2cc(F)c(N3CCNCC3)cc21
Activity [12]: Active

Nc1nc2ccccc2nc1NCCc1ccc(F)cc1
MIC [2]: 128 µg/mL (≈ 453 µM) | MIC [3]: > 128 µg/mL | MIC [4]: 128 µg/mL (≈ 453 µM) | MIC [5]: 64 µg/mL (≈ 227 µM) | MIC [6]: 128 µg/mL (≈ 453 µM) | MIC [7]: > 128 µg/mL | MIC [8]: 64 µg/mL (≈ 227 µM)

COc1ccc(CCNc2nc3ccccc3nc2N)cc1
MIC [2]: 32 µg/mL (≈ 109 µM) | MIC [3]: 16 µg/mL (≈ 54.4 µM) | MIC [4]: 64 µg/mL (≈ 217 µM) | IC50 [1]: 71.5 µg/mL (≈ 243 µM) | MIC [5]: 16 µg/mL (≈ 54.4 µM) | MIC [6]: > 128 µg/mL | IC50 at 24 h [10]: 139 µg/mL (≈ 471 µM) | IC50 at 24 h [11]: 129 µg/mL (≈ 437 µM) | MIC [7]: 128 µg/mL (≈ 435 µM) | MIC [8]: 16 µg/mL (≈ 54.4 µM)

Nc1nc2ccccc2nc1NCCc1ccccc1
MIC [2]: 128 µg/mL (≈ 484 µM) | MIC [3]: > 128 µg/mL | MIC [4]: > 128 µg/mL | IC50 [1]: 72.3 µg/mL (≈ 274 µM) | MIC [5]: 64 µg/mL (≈ 242 µM) | MIC [6]: > 128 µg/mL | IC50 at 24 h [10]: 130 µg/mL (≈ 493 µM) | IC50 at 24 h [11]: 123 µg/mL (≈ 467 µM) | MIC [7]: 128 µg/mL (≈ 484 µM) | MIC [8]: 32 µg/mL (≈ 121 µM)

Cc1ccc(CCNc2nc3ccccc3nc2N)cc1
MIC [2]: 32 µg/mL (≈ 115 µM) | MIC [3]: 32 µg/mL (≈ 115 µM) | MIC [4]: 64 µg/mL (≈ 230 µM) | IC50 [1]: 70.9 µg/mL (≈ 255 µM) | MIC [5]: 32 µg/mL (≈ 115 µM) | MIC [6]: > 128 µg/mL | IC50 at 24 h [10]: 150 µg/mL (≈ 538 µM) | IC50 at 24 h [11]: 136 µg/mL (≈ 487 µM) | MIC [7]: 64 µg/mL (≈ 230 µM) | MIC [8]: 16 µg/mL (≈ 57.5 µM)

Nc1nc2ccccc2nc1NCCc1ccc(Cl)c(Cl)c1
MIC [2]: > 128 µg/mL | MIC [3]: > 128 µg/mL | MIC [4]: > 128 µg/mL | MIC [5]: > 128 µg/mL | MIC [6]: > 128 µg/mL | MIC [7]: > 128 µg/mL | MIC [8]: > 128 µg/mL

Nc1nc2ccccc2nc1NCCc1ccc(Br)cc1
MIC [2]: 128 µg/mL (≈ 373 µM) | MIC [3]: > 128 µg/mL | MIC [4]: > 128 µg/mL | MIC [5]: 64 µg/mL (≈ 186 µM) | MIC [6]: > 128 µg/mL | MIC [7]: 128 µg/mL (≈ 373 µM) | MIC [8]: 64 µg/mL (≈ 186 µM)

COc1cccc(CCNc2nc3ccccc3nc2N)c1
MIC [2]: 16 µg/mL (≈ 54.4 µM) | MIC [3]: 16 µg/mL (≈ 54.4 µM) | MIC [4]: 64 µg/mL (≈ 217 µM) | IC50 [1]: 74.7 µg/mL (≈ 254 µM) | MIC [5]: 32 µg/mL (≈ 109 µM) | MIC [6]: 128 µg/mL (≈ 435 µM) | IC50 at 24 h [10]: 142 µg/mL (≈ 483 µM) | IC50 at 24 h [11]: 130 µg/mL (≈ 443 µM) | MIC [7]: 64 µg/mL (≈ 217 µM) | MIC [8]: 8 µg/mL (≈ 27.2 µM)

CNc1nc2ccccc2nc1N
MIC [2]: 128 µg/mL (≈ 735 µM) | MIC [3]: > 128 µg/mL | MIC [4]: > 128 µg/mL | MIC [5]: 64 µg/mL (≈ 367 µM) | MIC [6]: > 128 µg/mL | MIC [7]: 128 µg/mL (≈ 735 µM) | MIC [8]: 128 µg/mL (≈ 735 µM)

Nc1nc2ccccc2nc1NCc1ccc2ccccc2c1
MIC [2]: 64 µg/mL (≈ 213 µM) | MIC [3]: 64 µg/mL (≈ 213 µM) | MIC [4]: > 128 µg/mL | IC50 [1]: 69.7 µg/mL (≈ 232 µM) | MIC [5]: 32 µg/mL (≈ 107 µM) | MIC [6]: > 128 µg/mL | IC50 at 24 h [10]: 147 µg/mL (≈ 488 µM) | IC50 at 24 h [11]: 131 µg/mL (≈ 435 µM) | MIC [7]: > 128 µg/mL | MIC [8]: 32 µg/mL (≈ 107 µM)
